Results taken from ChEMBL document CHEMBL1208778, “Synthesis and anti-cancer activity of chalcone linked imidazolones” (2010).
Each block holds one compound with its values, some of them ahead of it. The source made the active and inactive calls. No cut-off for these calls is given here.

Key:
MCF7 [1] = assay: Cell cycle arrest in human MCF7 cells assessed as accumulation at S phase at 30 uM after 24 hrs by FACS analysis; format: functional
In short: (§1)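 MCF-7 cells were treated at 30 µM for 24 h alongside a DMSO control. Fractions in G0, G1, S and G2/M phases were measured by FACS, and values are means of three experiments.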

MCF7 [2] = assay: Induction of apoptosis in human MCF7 cells assessed as decrease in procaspase 7 level at 30 uM after 24 hrs by Western blot analysis; format: functional, cell-based
In short: (§2)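 MCF-7 breast carcinoma cells were exposed to 30 µM compound for 24 h, with CA-4 as positive control. Cell lysates were then immunoblotted with antibodies to procaspase-7 and cleavage-specific PARP, using β-actin as loading control.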

MCF7 [3] = assay: Induction of apoptosis in human MCF7 cells assessed as […] in PARP cleavage at 30 uM after 24 hrs by Western blot analysis; format: functional, cell-based; in short: as §2
MCF7 [4] = assay: Cell cycle arrest in human MCF7 cells assessed as accumulation at G1 phase at 30 uM after 24 hrs by FACS analysis; format: functional; in short: as §1
MCF7 [5] = assay: Cell cycle arrest in human MCF7 cells assessed as accumulation at G2/M phase at 10 uM after 24 hrs by FACS analysis; format: functional
In short: (§3)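 MCF-7 breast carcinoma cells were exposed to 10 µM test compound for 24 h, with DMSO as the vehicle control. Cell-cycle distribution was read by FACS as the percentage of cells in G0, G1, S and G2/M.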

MCF7 [6] = assay: Cell cycle arrest in human MCF7 cells assessed as accumulation at G2/M phase at 30 uM after 24 hrs by FACS analysis; format: functional; in short: as §1
MCF7 [7] = assay: Cell cycle arrest in human MCF7 cells assessed as accumulation at G0 phase at 30 uM after 24 hrs by FACS analysis; format: functional; in short: as §1
MCF7 [8] = assay: Cell cycle arrest in human MCF7 cells assessed as accumulation at S phase at 10 uM after 24 hrs by FACS analysis; format: functional; in short: as §3
MCF7 [9] = assay: Cell cycle arrest in human MCF7 cells assessed as accumulation at G0 phase at 10 uM after 24 hrs by FACS analysis; format: functional; in short: as §3
MCF7 [10] = assay: Cell cycle arrest in human MCF7 cells assessed as accumulation at G1 phase at 10 uM after 24 hrs by FACS analysis; format: functional; in short: as §3
BT-549 = assay: Growth inhibition of human BT549 cells; format: functional
In short: (§4)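 Five-dose testing was run within the NCI (Bethesda) in vitro Anticancer Screen Program on a panel of 53 human tumour cell lines from nine cancer types. Growth inhibition is reported as GI50.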

SW-620 = assay: Growth inhibition of human SW620 cells; format: functional
In short: (§5)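 Compounds that passed a preliminary screen were tested at five doses in the NCI (Bethesda) in vitro Anticancer Screen Program against a 53-line human tumour panel spanning leukemia, lung, colon, CNS, melanoma, ovarian, renal, prostate and breast. Growth inhibition is reported as GI50.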

OVCAR-4 = assay: Growth inhibition of human OVCAR4 cells; format: functional; in short: as §4
SN12C = assay: Growth inhibition of human SN12C cells; format: functional; in short: as §5
MCF7 [11] = assay: Growth inhibition of human MCF7 cells; format: functional; in short: as §4
T47D = assay: Growth inhibition of human T47D cells; format: functional; in short: as §5
786-0 = assay: Growth inhibition of human 786-0 cells; format: functional; in short: as §4
LOX IMVI = assay: Growth inhibition of human LOXIMVI cells; format: functional; in short: as §4
HCT-116 = assay: Growth inhibition of human HCT116 cells; format: functional; in short: as §4
[12] = Growth inhibition of human Hs 578T cells; format: functional; in short: as §4
NCI-H322M = assay: Growth inhibition of human NCI-H322M cells; format: functional; in short: as §4
M14 = assay: Growth inhibition of human M14 cells; format: functional; in short: as §4
SK-MEL-5 = assay: Growth inhibition of human SK-MEL-5 cells; format: functional; in short: as §4
HOP-92 = assay: Growth inhibition of human HOP92 cells; format: functional; in short: as §4
SNB-19 = assay: Growth inhibition of human SNB19 cells; format: functional; in short: as §5
TK-10 = assay: Growth inhibition of human TK10 cells; format: functional; in short: as §5
HOP-62 = assay: Growth inhibition of human HOP62 cells; format: functional; in short: as §4
K562 = assay: Growth inhibition of human K562 cells; format: functional; in short: as §4
SK-OV-3 = assay: Growth inhibition of human SKOV3 cells; format: functional; in short: as §5
UO-31 = assay: Growth inhibition of human UO31 cells; format: functional; in short: as §5
NCI-H522 = assay: Growth inhibition of human NCI-H522 cells; format: functional; in short: as §4
MDA-MB-231 = assay: Growth inhibition of human MDA-MB-231 cells; format: functional; in short: as §4
SF-295 = assay: Growth inhibition of human SF295 cells; format: functional; in short: as §4
NCI-H226 = assay: Growth inhibition of human NCI-H226 cells; format: functional; in short: as §4
ACHN = assay: Growth inhibition of human ACHN cells; format: functional; in short: as §4
Malme-3M = assay: Growth inhibition of human MALME-3M cells; format: functional; in short: as §4
SNB-75 = assay: Growth inhibition of human SNB75 cells; format: functional; in short: as §5
A498 = assay: Growth inhibition of human A498 cells; format: functional; in short: as §4
NCI/ADR-RES = assay: Growth inhibition of human NCI/ADR-RES cells; format: functional; in short: as §4
NCI-H460 = assay: Growth inhibition of human NCI-H460 cells; format: functional; in short: as §4
OVCAR-5 = assay: Growth inhibition of human OVCAR5 cells; format: functional; in short: as §4
COLO 205 = assay: Growth inhibition of human COLO205 cells; format: functional; in short: as §4
SK-MEL-2 = assay: Growth inhibition of human SK-MEL-2 cells; format: functional; in short: as §4
CAKI-1 = assay: Growth inhibition of human Caki1 cells; format: functional; in short: as §4
KM12 = assay: Growth inhibition of human KM12 cells; format: functional; in short: as §4
A549 = assay: Growth inhibition of human A549 cells; format: functional; in short: as §4
SF-268 = assay: Growth inhibition of human SF268 cells; format: functional; in short: as §4
HCC 2998 = assay: Growth inhibition of human HCC2998 cells; format: functional; in short: as §4
OVCAR-8 = assay: Growth inhibition of human OVCAR8 cells; format: functional; in short: as §4
PC-3 = assay: Growth inhibition of human PC3 cells; format: functional; in short: as §4
MDA-MB-435 = assay: Growth inhibition of human MDA-MB-435 cells; format: functional; in short: as §4
SF-539 = assay: Growth inhibition of human SF539 cells; format: functional; in short: as §4
UACC-257 = assay: Growth inhibition of human UACC257 cells; format: functional; in short: as §5
U-251 = assay: Growth inhibition of human U251 cells; format: functional; in short: as §5
RXF 393 = assay: Growth inhibition of human RXF393 cells; format: functional; in short: as §4
[13] = Growth inhibition of human RPMI8266 cells; format: functional; in short: as §4
NCI-H23 = assay: Growth inhibition of human NCI-H23 cells; format: functional; in short: as §4
OVCAR-3 = assay: Growth inhibition of human OVCAR-3 cells; format: functional; in short: as §4
SK-MEL-28 = assay: Growth inhibition of human SK-MEL-28 cells; format: functional; in short: as §4
EKVX = assay: Growth inhibition of human EKVX cells; format: functional; in short: as §4
HT-29 = assay: Growth inhibition of human HT-29 cells; format: functional; in short: as §4
UACC-62 = assay: Growth inhibition of human UACC62 cells; format: functional; in short: as §5
HCT-15 = assay: Growth inhibition of human HCT15 cells; format: functional; in short: as §4

SMILES: COc1cc(/C=C/C(=O)c2cccc(N)c2)cc(OC)c1OC
Activity (MCF7 [1]): 9.31%
Activity (MCF7 [2]): inactive
Activity (MCF7 [3]): inactive
Activity (MCF7 [4]): 52.31%
Activity (MCF7 [5]): 23.57%
Activity (MCF7 [6]): 15.8%
Activity (MCF7 [7]): 22.58%
Activity (MCF7 [8]): 14.96%
Activity (MCF7 [9]): 2.87%
Activity (MCF7 [10]): 56.17%

GI50 (BT-549): 2520 nM
GI50 (SW-620): 2000 nM
GI50 (OVCAR-4): 4640 nM
GI50 (MCF7 [11]): 2300 nM
GI50 (T47D): 3090 nM
GI50 (786-0): 2070 nM
GI50 (HCT-116): 1460 nM
GI50 (NCI-H322M): 4580 nM
GI50 (SK-MEL-5): 1800 nM
GI50 (K562): 1420 nM
GI50 (SK-OV-3): 3190 nM
GI50 (NCI-H522): 2360 nM
GI50 (MDA-MB-231): 3870 nM
GI50 (NCI-H226): 2770 nM
GI50 (ACHN): 2190 nM
GI50 (NCI-H460): 3900 nM
GI50 (OVCAR-5): 2000 nM
GI50 (COLO 205): 3400 nM
GI50 (SK-MEL-2): 3660 nM
GI50 (A549): 6780 nM
GI50 (HCC 2998): 1850 nM
GI50 (OVCAR-8): 4180 nM
GI50 (PC-3): 1950 nM
GI50 (MDA-MB-435): 2250 nM
GI50 (U-251): 2230 nM
GI50 (NCI-H23): 3180 nM
GI50 (OVCAR-3): 1560 nM
GI50 (SK-MEL-28): 2060 nM
GI50 (HT-29): 2970 nM
GI50 (HCT-15): 1800 nM
SMILES: COc1cc(/C=C/C(=O)c2cccc(-n3cc(-c4ccc(Cl)cc4)[nH]c3=O)c2)ccc1O
GI50 (SN12C): 2870 nM
Activity (MCF7 [1]): 6.17%
Activity (MCF7 [2]): Active
GI50 (LOX IMVI): 1630 nM
Activity (MCF7 [3]): Active
GI50 [12]: 4670 nM
Activity (MCF7 [4]): 50.61%
GI50 (M14): 2860 nM
GI50 (HOP-92): 1260 nM
GI50 (SNB-19): 3170 nM
GI50 (TK-10): 4670 nM
GI50 (HOP-62): 2840 nM
Activity (MCF7 [5]): 31.65%
GI50 (UO-31): 1670 nM
GI50 (SF-295): 10500 nM
Activity (MCF7 [6]): 10.35%
GI50 (Malme-3M): 3060 nM
GI50 (SNB-75): 2750 nM
GI50 (A498): 2820 nM
GI50 (NCI/ADR-RES): 2280 nM
Activity (MCF7 [7]): 32.89%
GI50 (CAKI-1): 2640 nM
GI50 (KM12): 1480 nM
Activity (MCF7 [8]): 18.1%
GI50 (SF-268): 2500 nM
GI50 (SF-539): 1780 nM
GI50 (UACC-257): 8690 nM
GI50 (RXF 393): 6400 nM
GI50 [13]: 1330 nM
Activity (MCF7 [9]): 3.56%
GI50 (EKVX): 9610 nM
Activity (MCF7 [10]): 46.69%
GI50 (UACC-62): 2740 nM
